# Results taken from paper PMC4661106 (Bioorganic & medicinal chemistry, 2015).
# Columns and labels:
# HIV-1 PR [1] = molecular target: T1, HIV-1 PR (Human immunodeficiency virus type 1 group M subtype B, UniProt P04585); assay type: biochemical
# MT-4 cells = test: Endpoint cytotoxicity assay, viable cells by trypan-blue dye exclusion; assay type: cell-based; settings: three days, Figure 5; for general cytotoxicity to MT-4 cells: at 100 μM; for general cytotoxicity: tolerated by MT-4 cells: up to 50 μM
# Outline: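 Uninfected MT-4 cells were seeded at 2 × 10^5 cells/ml, in triplicate, in medium with carrier only or test compound at 10, 50 or 100 μM. Compounds were dissolved in DMSO and diluted in medium to a final DMSO of 0.25%. Incubation was 37 °C, 5% CO2. After three days, viable cells were counted by trypan-blue dye exclusion.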
# [2] = tested on: HIV replication in TZM-bl cells; test: Viral replication inhibition assay, luciferase reporter; assay type: cell-based; settings: doses of 50 μM or higher, MOI = 0.01
# Outline: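 TZM-bl cells (HeLa-derived; CD4, CCR5, CXCR4; tat-driven luciferase) were seeded at 1×10^4 cells/mL and incubated overnight. The medium was then replaced with replication-competent pNL4-3 HIV or mock, in medium with carrier or test compound at final 25, 50 or 100 μM. Final DMSO was 0.25%. Conditions were run in triplicate. On the indicated days post infection, cells were PBS-washed and luciferase was read. RLU was expressed relative to the untreated control.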
# HIV-1 PR [3] = molecular target: T1, HIV-1 PR; test: Michaelis-Menten kinetics, mode of inhibition; assay type: biochemical; settings: Michaelis-Menten analysis, Figure 4
# Compound solubility = assay type: physicochemical
SMILES,Ki (HIV-1 PR [1]) [µM],further results
"CCC(C)[C@@H]1N=C(C)c2ccc(C(=O)OC(C)(C)C)cc2NC1=O (stereo in doubt) [Compound 6e, (S)-tert-Butyl 3-((R)-sec-butyl)-5-methyl-2-oxo-2,3-dihydro-1H-benzo[e][1,4]diazepine-8-carboxylate]",> 200,
"CC1=NCC(=O)Nc2cc(C(=O)OC(C)(C)C)ccc21 [Compound 6a, tert-Butyl 5-methyl-2-oxo-2,3-dihydro-1H-benzo[e][1,4]diazepine-8-carboxylate]",> 200,
"CC1=N[C@@H](C)C(=O)Nc2cc(C(=O)OC(C)(C)C)ccc21 [Compound 6b, (S)-tert-Butyl 3,5-dimethyl-2-oxo-2,3-dihydro-1H-benzo[e][1,4]diazepine-8-carboxylate]",> 200,
"CC1=N[C@H](CC(C)C)C(=O)Nc2cc(C(=O)OC(C)(C)C)ccc21 [Compound 6d, (R)-tert-Butyl 3-isobutyl-5-methyl-2-oxo-2,3-dihydro-1H-benzo[e][1,4]diazepine-8-carboxylate]",> 200,
"CC1=N[C@@H](C)C(=O)Nc2cc(C(=O)O)ccc21 [Compound 7b, (S)-3,5-Dimethyl-2-oxo-2,3-dihydro-1H-benzo[e][1,4]diazepine-8-carboxylic acid]",> 200,
"CC1=N[C@@H](CC(C)C)C(=O)Nc2cc(C(=O)O)ccc21 [Compound 7c, (S)-3-Isobutyl-5-methyl-2-oxo-2,3-dihydro-1H-benzo[e][1,4]diazepine-8-carboxylic acid]",> 200,
"CC1=N[C@H](CC(C)C)C(=O)Nc2cc(C(=O)O)ccc21 [Compound 7d, (R)-3-Isobutyl-5-methyl-2-oxo-2,3-dihydro-1H-benzo[e][1,4]diazepine-8-carboxylic acid]",> 200,
"CC1=N[C@@H](Cc2ccccc2)C(=O)Nc2cc(C(=O)O)ccc21 [Compound 7f, (S)-3-Benzyl-5-methyl-2-oxo-2,3-dihydro-1H-benzo[e][1,4]diazepine-8-carboxylic acid]",> 200,
"CC1=N[C@H](Cc2ccccc2)C(=O)Nc2cc(C(=O)O)ccc21 [Compound 7g, (R)-3-benzyl-5-methyl-2-oxo-2,3-dihydro-1H-benzo[e][1,4]diazepine-8-carboxylic acid]",> 200,
"CC1=N[C@H](CC(C)C)C(=O)N(Cc2ccccc2)c2cc(C(=O)OC(C)(C)C)ccc21 [Compound 8h, (R)-tert-Butyl 1-benzyl-3-isobutyl-5-methyl-2-oxo-2,3-dihydro-1H-benzo[e][1,4]diazepine-8-carboxylate]",> 200,
"CC1=N[C@H](CC(C)C)C(=O)N(Cc2ccncc2)c2cc(C(=O)OC(C)(C)C)ccc21 [Compound 8m, (R)-tert-Butyl 3-isobutyl-5-methyl-2-oxo-1-(pyridin-4-ylmethyl)-2,3-dihydro-1H-benzo[e][1,4]diazepine-8-carboxylate]",> 200,
"CCCCCCCCCCNC(=O)CN1C(=O)[C@@H](CC(C)C)N=C(C)c2ccc(C(=O)OC(C)(C)C)cc21 [Compound 8o, (R)-tert-Butyl 3-isobutyl-5-methyl-2-oxo-1-(2-oxo-2-(decylamino)ethyl)-2,3-dihydro-1H-benzo[e][1,4]diazepine-8-carboxylate]",> 200,
"CCCCCCNC(=O)CN1C(=O)[C@@H](CC(C)C)N=C(C)c2ccc(C(=O)OC(C)(C)C)cc21 [Compound 8q, (R)-tert-Butyl 3-isobutyl-5-methyl-2-oxo-1-(2-oxo-2-(hexylamino)ethyl)-2,3-dihydro-1H-benzo[e][1,4]diazepine-8-carboxylate]",> 200,
"CC1=N[C@H](CC(C)C)C(=O)N(CC(=O)N2CCN(C(=O)OCc3ccccc3)CC2)c2cc(C(=O)OC(C)(C)C)ccc21 [Compound 8s, (R)-tert-Butyl 1-(2-(4-((benzyloxy)carbonyl)piperazin-1-yl)-2-oxoethyl)-3-isobutyl-5-methyl-2-oxo-2,3-dihydro-1H-benzo[e][1,4]diazepine-8-carboxylate]",> 200,
"CC1=N[C@H](CC(C)C)C(=O)N(CC(=O)N2CCN(C(=O)OCC3c4ccccc4-c4ccccc43)CC2)c2cc(C(=O)OC(C)(C)C)ccc21 [Compound 8t, (R)-tert-Butyl 1-(2-(4-(((9H-fluoren-9-yl)methoxy)carbonyl)piperazin-1-yl)-2-oxoethyl)-3-isobutyl-5-methyl-2-oxo-2,3-dihydro-1H-benzo[e][1,4]diazepine-8-carboxylate]",> 200,
"CC1=N[C@H](CC(C)C)C(=O)N(Cc2ccc(C3CCCCC3)cc2)c2cc(C(=O)O)ccc21 [Compound 9d, (R)-1-(4-Cyclohexylbenzyl)-3-isobutyl-5-methyl-2-oxo-2,3-dihydro-1H-benzo[e][1,4]diazepine-8-carboxylic acid]",,general cytotoxicity to MT-4 cells (MT-4 cells): particularly cytotoxic; general cytotoxicity: tolerated by MT-4 cells (MT-4 cells): tolerated; inhibition of HIV replication within cells (RLU relative to control) [2]: appeared to inhibit HIV replication
"CC1=N[C@H](CC(C)C)C(=O)N(Cc2ccccc2)c2cc(C(=O)O)ccc21 [Compound 9h, (R)-1-Benzyl-3-isobutyl-5-methyl-2-oxo-2,3-dihydro-1H-benzo[e][1,4]diazepine-8-carboxylic acid]",> 200,
"CC1=N[C@H](CC(C)C)C(=O)N(Cc2ccc(-c3ccccc3)cc2)c2cc(C(=O)O)ccc21 [Compound 9j, (R)-1-([1,1′-Biphenyl]-4-ylmethyl)-3-isobutyl-5-methyl-2-oxo-2,3-dihydro-1H-benzo[e][1,4]diazepine-8-carboxylic acid]",,general cytotoxicity to MT-4 cells (MT-4 cells): particularly cytotoxic; general cytotoxicity: tolerated by MT-4 cells (MT-4 cells): tolerated; inhibition of HIV replication within cells (RLU relative to control) [2]: appeared to inhibit HIV replication
"CC1=N[C@H](CC(C)C)C(=O)N(CC(C)C)c2cc(C(=O)O)ccc21 [Compound 9k, (R)-1,3-Diisobutyl-5-methyl-2-oxo-2,3-dihydro-1H-benzo[e][1,4]diazepine-8-carboxylic acid]",> 200,
"CC1=N[C@H](CC(C)C)C(=O)N(CC(=O)O)c2cc(C(=O)O)ccc21 [Compound 9l, (R)-1-(Carboxymethyl)-3-isobutyl-5-methyl-2-oxo-2,3-dihydro-1H-benzo[e][1,4]diazepine-8-carboxylic acid]",> 200,
"CC1=N[C@H](CC(C)C)C(=O)N(Cc2ccncc2)c2cc(C(=O)O)ccc21 [Compound 9m, (R)-3-Isobutyl-5-methyl-2-oxo-1-(pyridin-4-ylmethyl)-2,3-dihydro-1H-benzo[e][1,4]diazepine-8-carboxylic acid]",> 200,
"CCCCCCCCCCNC(=O)CN1C(=O)[C@@H](CC(C)C)N=C(C)c2ccc(C(=O)O)cc21 [Compound 9o, (R)-3-Isobutyl-5-methyl-2-oxo-1-(2-oxo-2-(decylamino)ethyl)-2,3-dihydro-1H-benzo[e][1,4]diazepine-8-carboxylic acid]",,mode of inhibition (HIV-1 PR [3]): competitive inhibitor; general cytotoxicity to MT-4 cells (MT-4 cells): particularly cytotoxic; general cytotoxicity: tolerated by MT-4 cells (MT-4 cells): tolerated; inhibition of HIV replication within cells (RLU relative to control) [2]: appeared to inhibit HIV replication; solubility (Compound solubility): poor solubility
"CCCCCCCCCCCCCCCCNC(=O)CN1C(=O)[C@@H](CC(C)C)N=C(C)c2ccc(C(=O)O)cc21 [Compound 9p, (R)-3-isobutyl-5-methyl-2-oxo-1-(2-oxo-2-(hexadecylamino)ethyl)-2,3-dihydro-1H-benzo[e][1,4]diazepine-8-carboxylic acid]",,general cytotoxicity to MT-4 cells (MT-4 cells): particularly cytotoxic; general cytotoxicity: tolerated by MT-4 cells (MT-4 cells): All but 9p were tolerated; inhibition of HIV replication within cells (RLU relative to control) [2]: appeared to inhibit HIV replication
"CC1=N[C@H](CC(C)C)C(=O)N(CC(=O)N2CCNCC2)c2cc(C(=O)O)ccc21 [Compound 9r, (R)-3-Isobutyl-5-methyl-2-oxo-1-(2-oxo-2-(piperazin-1-yl)ethyl)-2,3-dihydro-1H-benzo[e][1,4]diazepine-8-carboxylic acid]",> 200,
